Experimental data of several laboratories.
In brackets after ≈: the same amount, converted by molar mass.

`CC[C@H](C)[C@H](NC(=O)[C@H](CCC(=O)O)NC(=O)[C@H](CCC(=O)O)NC(=O)[C@@H]1CCCN1C(=O)[C@H](CO)NC(=O)[C@H](C)NC(=O)[C@H](CC(=O)O)NC(=O)[C@H](CCC(=O)O)NC(=O)[C@H](CCC(=O)O)NC(=O)[C@@H]1CCCN1C(=O)[C@H](CCCCNC(=O)COCCOCCNC(=O)COCCOCCNC(=O)CC[C@H](NC(=O)CCCCCCCCCCCCCCCCC(=O)O)C(=O)O)NC(=O)[C@H](C)NC(=O)[C@@H]1CCCN1C(=O)[C@H](C)NC(=O)CC(C)C)C(=O)N[C@@H](CCC(N)=O)C(=O)N[C@@H](CCCNC(=N)N)C(=O)N[C@@H](Cc1ccc(O)cc1)C(=O)N[C@@H](Cc1ccc(O)cc1)C(=O)N[C@H](C(=O)N[C@@H](CO)C(=O)N[C@@H](CC(C)C)C(=O)N[C@@H](CCCNC(=N)N)C(=O)N[C@@H](Cc1c[nH]cn1)C(=O)N[C@@H](Cc1ccc(O)cc1)C(=O)N[C@@H](Cc1ccc(O)cc1)C(=O)N[C@@H](CC(N)=O)C(=O)N[C@@H](Cc1c[nH]c2ccccc12)C(=O)N[C@@H](CC(C)C)C(=O)N[C@H](C(=O)N[C@@H](CCCNC(=N)N)C(=O)N[C@@H](CCC(N)=O)C(=O)N[C@@H](CCCNC(=N)N)C(=O)N[C@@H](Cc1ccc(O)cc1)C(N)=O)[C@@H](C)O)C(C)C` has a Tmax of 32 h (male beagle dog, plasma; subcutaneous, 5 nmol/kg).
With `COc1cc(/C=C/C(=O)/C=C/c2ccc(O)c(OC)c2)ccc1O` the viability was 11.5% (WRL68; cell growth or viability, MTT; 3.2 µg/mL, 48 h).
`NC/C(=C\F)COc1cccc(Cn2c(=S)[nH]c(=O)c3[nH]cnc32)c1` gave an inhibition of less than 50% (ATP-dependent translocase ABCB1 (ABCB1, Homo sapiens, UniProt P08183); transporter efflux, inhibitor; 30 µM).
For `N#Cc1ccc(C[C@H](Nc2ncc(-c3ccc(F)cc3)o2)C(=O)N2CCc3ccccc32)cc1`, the kinetic solubility was 1.8 µM (≈ 0.814 µg/mL) (aqueous buffer; 2 h, pH 7.4, 37 °C).
`COc1cc(/C=C/c2cc(/C=C/c3ccc(O)c(OC)c3)n(-c3ccc(Cl)cc3Cl)n2)ccc1O` has a CC50 of greater than 99 µM (WRL68; cell growth or viability, MTT; 48 h).
`O=c1c(O[C@@H]2O[C@H](CO)[C@H](O)[C@H](O)[C@H]2O)c(-c2ccc(O)c(O)c2)oc2cc(O)cc(O)c12` has a Papp A→B of 0.383 ×10⁻⁶ cm/s (Caco-2; 100 µg/mL).
For `O=c1c(-c2ccc(O)cc2)coc2c([C@@H]3O[C@H](CO)[C@@H](O)[C@H](O)[C@H]3O)c(O)ccc12`, the Papp B→A was 5.66 ×10⁻⁶ cm/s (Caco-2; 100 µg/mL, 2 h).
`CCN1CCN(Cc2ccc(Nc3nc4ccc(Oc5ccnc(NC(=O)C6CCN(C)CC6)c5)cc4n3C)cc2C(F)(F)F)CC1` has a pKa of 8.8.
With `Cc1cc(C)c(CNC(=O)c2cc(Cl)c3c(c2C)O[C@@](C)([C@H]2CC[C@H](N(C)C)CC2)O3)c(=O)[nH]1` the Papp B→A was 20.4 ×10⁻⁶ cm/s (Caco-2; 10 µM).
`COc1cc(C2Oc3cc([C@H]4Oc5cc(O)cc(O)c5C(=O)[C@@H]4O)ccc3OC2CO)ccc1O` (some centres unmarked) has a Papp B→A of 17.2 ×10⁻⁶ cm/s (Caco-2; 100 µg/mL, 2 h).
`COc1ccc(-c2nn(-c3ccccc3)cc2C=NNc2cn[nH]c(=O)c2Cl)cc1` gave a CC50 of greater than 40 µM (Jurkat; cell growth or viability, imaging).
